Measured values taken from ChEMBL document CHEMBL2021883, “Amino acid, dipeptide and pseudodipeptide conjugates of ring-substituted 8-aminoquinolines: synthesis and evaluation of anti-infective, β-haematin inhibition and cytotoxic activities” (Eur J Med Chem, 2012).
pIC50: −log10 of the molar value. Values after ≈ are worked out from the molar mass of the structure shown. Active and inactive are the calls of the source. Unless noted, no cut-off for these calls is given here.

Key:
Leishmania donovani = assay: Antileishmanial activity against Leishmania donovani promastigote by Alamar Blue assay; format: functional, organism-based
Plasmodium falciparum [1] = assay: Antimalarial activity against chloroquine-resistant Plasmodium falciparum W2 assessed as plasmodial LDH activity; format: functional, organism-based
Candida albicans [2] = assay: Fungicidal activity against Candida albicans at 20 ug/ml; format: functional, organism-based
Outline: (§1)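 Broth dilution antifungal testing followed the NCCLS reference method for yeasts, with 20 as the highest test concentration. MIC was the lowest concentration with no detectable growth. MFC was the lowest concentration killing the organism.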

[3] = test system: Mycobacterium intracellulare; assay: Antimicrobial activity against Mycobacterium intracellulare ATCC 23068 by Franzblau method; format: functional, organism-based
Vero = assay: Cytotoxicity against african green monkey Vero cells upto 23.8 […] by neutral dye assay; format: cell-based, Chlorocebus sabaeus
Outline: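 Vero monkey kidney cells were exposed to compound up to a highest concentration of 23.8, with viability read by neutral red uptake.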

[4] = Selectivity index, ratio of IC50 for african green monkey Vero cells to IC50 for chloroquine-sensitive Plasmodium falciparum D6; format: toxicity, cell-based; conditions: Vero cells versus Plasmodium falciparum D6, read-out: Ratio IC50
Candida albicans [5] = assay: Antifungal activity against Candida albicans at 20 ug/ml; format: functional, organism-based; outline: as §1
Plasmodium berghei [6] = assay: Antimalarial activity against Plasmodium berghei blood-schizont in mouse malaria model assessed as elimination of parasitemia at 100 mg/kg, po for 4 days for 4 days measured after 7 days; format: functional, organism-based; parameters: dose 100 mg/kg
Outline: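 P. berghei-infected mice, 6 per group, received compound orally once daily for 4 days at 10, 25, 50 or 100 mg/kg/day. "Active" meant all treated animals were parasitaemia-negative up to D+7. "Curative" meant complete parasite elimination with survival to D+60. Outcomes were recorded as cured/total.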

[7] = Selectivity index, ratio of IC50 for african green monkey Vero cells to IC50 for chloroquine-resistant Plasmodium falciparum W2; format: toxicity, cell-based; conditions: Vero cells versus Plasmodium falciparum W2, read-out: Ratio IC50
Staphylococcus aureus [8] = assay: Antimicrobial activity against Staphylococcus aureus ATCC 29213 by CLSI method; format: functional, organism-based
Staphylococcus aureus [9] = assay: Antimicrobial activity against methicillin-resistant Staphylococcus aureus ATCC 43300 by CLSI method; format: functional, organism-based
Plasmodium falciparum [10] = assay: Antimalarial activity against chloroquine-sensitive Plasmodium falciparum D6 assessed as plasmodial LDH activity; format: functional, organism-based
[11] = Inhibition of beta-hematin formation; format: functional
Pseudomonas aeruginosa = assay: Antimicrobial activity against Pseudomonas aeruginosa ATCC 27853 by CLSI method; format: functional, organism-based
Outline: (§2)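 Antibacterial testing used CLSI/NCCLS broth dilution for aerobically growing bacteria, with 20 as the highest test concentration.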

Aspergillus fumigatus = assay: Antifungal activity against Aspergillus fumigatus; format: functional, organism-based
Outline: (§3)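 Yeasts and A. fumigatus were tested by broth microdilution following the NCCLS antifungal standards. The highest test concentration was 20.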

Cryptococcus neoformans = assay: Antifungal activity against Cryptococcus neoformans; format: functional, organism-based; outline: as §3
Escherichia coli [12] = assay: Antimicrobial activity against Escherichia coli ATCC 35218 by CLSI method; format: functional, organism-based
Plasmodium berghei [13] = assay: Antimalarial activity against Plasmodium berghei blood-schizont in mouse malaria model assessed as elimination of parasitemia at 100 mg/kg, po for 4 days for 4 days measured after 4 days; format: functional, organism-based; parameters: dose 100 mg/kg
[14] = test system: Mycobacterium intracellulare; assay: Antimicrobial activity against Mycobacterium intracellulare ATCC 23068 at 20 ug/ml by Franzblau method; format: functional, organism-based
Staphylococcus aureus [15] = assay: Bactericidal activity against methicillin-resistant Staphylococcus aureus ATCC 43300 at 20 ug/ml by CLSI method; format: functional, organism-based
Outline: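 MBC is the lowest concentration that kills the organism. 20 was the highest concentration tested.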

Escherichia coli [16] = assay: Antimicrobial activity against Escherichia coli ATCC 35218 at 20 ug/ml by CLSI method; format: functional, organism-based; outline: as §2
[17] = test system: Mycobacterium intracellulare; assay: Bactericidal activity against Mycobacterium intracellulare ATCC 23068 at 20 ug/ml by Franzblau method; format: functional, organism-based
Escherichia coli [18] = assay: Bactericidal activity against Escherichia coli ATCC 35218 at 20 ug/ml by CLSI method; format: functional, organism-based; outline: as §2
Staphylococcus aureus [19] = assay: Antimicrobial activity against methicillin-resistant Staphylococcus aureus ATCC 43300 at 20 ug/ml by CLSI method; format: functional, organism-based
Candida albicans [20] = assay: Antifungal activity against Candida albicans; format: functional, organism-based; outline: as §3
Pichia kudriavzevii = assay: Antifungal activity against Candida krusei; format: functional, organism-based; outline: as §3
Nakaseomyces glabratus = assay: Antifungal activity against Candida glabrata; format: functional, organism-based; outline: as §3
[21] = Leishmania donovani, read-out: IC50
[22] = Plasmodium falciparum, W2, read-out: IC50
[23] = Plasmodium falciparum, D6, read-out: IC50

Row | SMILES | IC90 (Leishmania donovani) | IC50 (Leishmania donovani; [21]) [µg/mL] | IC50 (Plasmodium falciparum [1]; [22]) [µg/mL] | Activity (Candida albicans [2]) | Activity [3] | IC50 (Vero) | selectivity ratio [4] | Activity (Candida albicans [5]) | selectivity ratio [7] | Activity (Staphylococcus aureus [9]) | IC50 (Plasmodium falciparum [10]; [23]) [µg/mL] | pIC50 [11] | Activity (Pseudomonas aeruginosa) | Activity (Aspergillus fumigatus) | IC50 (Cryptococcus neoformans) [µg/mL] | MFC (Cryptococcus neoformans) [µg/mL] | MIC (Cryptococcus neoformans) [µg/mL] | Activity (Escherichia coli [12]) | Activity [17] | Activity (Escherichia coli [18]) | further results
1 | COc1cc(NC(C)CCCNC(=O)[C@H](CCCN)NC(=O)[C@@H](N)CCCN)c2nc(C(C)(C)C)ccc2c1 (some centres not stated) | inactive | 20 (≈ 36.8 µM) | 2 (≈ 3.68 µM) | inactive | inactive | Non-toxic | > 9.5 | inactive | > 11.9 | inactive | 2.5 (≈ 4.6 µM) | 4.07 | inactive | inactive | 3.5 (≈ 6.44 µM) | 5 (≈ 9.2 µM) | 5 (≈ 9.2 µM) | inactive |  |  | Activity (Plasmodium berghei [6]): inactive; Activity (Staphylococcus aureus [8]): inactive; Activity (Plasmodium berghei [13]): inactive
2 | COc1cc(NC(C)CCCNC(=O)C[C@H](NC(=O)[C@@H](N)CCCNC(=N)N)C(=O)O)c2nc(C(C)(C)C)ccc2c1 (some centres not stated) | inactive |  | 2.8 (≈ 4.77 µM) | inactive | inactive | Non-toxic | > 7.2 | inactive | > 8.5 | inactive | 3.3 (≈ 5.62 µM) | 3.94 | inactive | inactive | 15 (≈ 25.6 µM) | 20 (≈ 34.1 µM) | 20 (≈ 34.1 µM) |  | inactive | inactive | Activity [14]: inactive; IC50 (Leishmania donovani): Not Active; Activity (Staphylococcus aureus [15]): inactive; Activity (Escherichia coli [16]): inactive; IC50 (Escherichia coli [12]): 15 µg/mL (≈ 25.6 µM); Activity (Staphylococcus aureus [19]): inactive
3 | COc1cc(NC(C)CCCNC(=O)[C@@H](CCCCN)NC(=O)[C@H](N)CCCCN)c2nc(C(C)(C)C)ccc2c1 (some centres not stated) | inactive |  | 2.8 (≈ 4.9 µM) | inactive | inactive | Non-toxic | > 5 | inactive | > 8.5 | inactive | 4.76 (≈ 8.32 µM) | < 3.00 | inactive | inactive | 6.5 (≈ 11.4 µM) | 10 (≈ 17.5 µM) | 10 (≈ 17.5 µM) | inactive |  |  | IC50 (Leishmania donovani): Not Active; Activity (Plasmodium berghei [6]): inactive; Activity (Staphylococcus aureus [8]): inactive; Activity (Plasmodium berghei [13]): inactive
4 | COc1cc(NC(C)CCCNC(=O)[C@@H](CCCN)NC(=O)[C@H](N)CCCN)c2nc(C(C)(C)C)ccc2c1 (some centres not stated) |  | 20 (≈ 36.8 µM) | 3.3 (≈ 6.07 µM) | inactive |  | Non-toxic | > 5 | inactive | > 7.21 | inactive | 4.76 (≈ 8.75 µM) | 4.41 | inactive | inactive | 3.5 (≈ 6.44 µM) | 5 (≈ 9.2 µM) | 5 (≈ 9.2 µM) | inactive | inactive | inactive | IC90 (Leishmania donovani; Leishmania donovani): 38 µg/mL (≈ 69.9 µM); Activity (Staphylococcus aureus [15]): inactive; IC50 [3]: 10 µg/mL (≈ 18.4 µM); MIC [3]: 20 µg/mL (≈ 36.8 µM); Activity (Escherichia coli [16]): inactive; Activity (Staphylococcus aureus [19]): inactive
5 | COc1cc(NC(C)CCCNC(=O)[C@H](CCCNC(=N)N)NC(=O)[C@@H](N)CCCNC(=N)N)c2nc(C(C)(C)C)ccc2c1 (some centres not stated) |  | 9 (≈ 14.3 µM) | 0.82 (≈ 1.31 µM) | inactive | inactive | Non-toxic | > 24.5 |  | > 29 |  | 0.97 (≈ 1.54 µM) | 4.28 | inactive | inactive | 2.5 (≈ 3.98 µM) | 5 (≈ 7.96 µM) | 5 (≈ 7.96 µM) | inactive | inactive | inactive | Activity [14]: inactive; IC90 (Leishmania donovani; Leishmania donovani): 31 µg/mL (≈ 49.4 µM); Activity (Plasmodium berghei [6]): Active; Activity (Escherichia coli [16]): inactive; IC50 (Staphylococcus aureus [9]): 7 µg/mL (≈ 11.1 µM); MBC (Staphylococcus aureus [9]): 20 µg/mL (≈ 31.9 µM); MIC (Staphylococcus aureus [9]): 10 µg/mL (≈ 15.9 µM); IC50 (Candida albicans [20]): 15 µg/mL (≈ 23.9 µM); MIC (Candida albicans [20]): 20 µg/mL (≈ 31.9 µM)
6 | COc1cc(NC(C)CCCNC(=O)C[C@H](NC(=O)[C@@H](N)CCCCN)C(=O)O)c2nc(C(C)(C)C)ccc2c1 (some centres not stated) |  | 9.4 (≈ 16.8 µM) | 2.8 (≈ 5.01 µM) | inactive | inactive | Non-toxic | > 6.2 | inactive | > 8.5 | inactive | 3.8 (≈ 6.8 µM) | 3.88 | inactive | inactive | 3.5 (≈ 6.26 µM) | 5 (≈ 8.95 µM) | 5 (≈ 8.95 µM) |  | inactive | inactive | Activity [14]: inactive; IC90 (Leishmania donovani; Leishmania donovani): 31 µg/mL (≈ 55.5 µM); Activity (Staphylococcus aureus [15]): inactive; IC50 (Escherichia coli [12]): 15 µg/mL (≈ 26.8 µM); MIC (Escherichia coli [12]): 20 µg/mL (≈ 35.8 µM); Activity (Staphylococcus aureus [19]): inactive
7 | COc1cc(NC(C)CCCNC(=O)CC[C@H](NC(=O)[C@@H](N)CCCNC(=N)N)C(=O)O)c2nc(C(C)(C)C)ccc2c1 (some centres not stated) | inactive |  | 2 (≈ 3.33 µM) | inactive | inactive | Non-toxic | > 10.3 | inactive | > 11.9 | inactive | 2.3 (≈ 3.83 µM) | 4.02 | inactive | inactive | 15 (≈ 25 µM) | 20 (≈ 33.3 µM) | 20 (≈ 33.3 µM) | inactive |  |  | IC50 (Leishmania donovani): Not Active; Activity (Plasmodium berghei [6]): inactive; Activity (Staphylococcus aureus [8]): inactive; Activity (Plasmodium berghei [13]): inactive
8 | COc1cc(NC(C)CCCNC(=O)[C@@H](CCCNC(=N)N)NC(=O)[C@H](N)CCCNC(=N)N)c2nc(C(C)(C)C)ccc2c1 (some centres not stated) |  | 20 (≈ 31.9 µM) |  | inactive | inactive | Non-toxic |  | inactive |  |  |  | < 3.00 | inactive | inactive | 3.55 (≈ 5.65 µM) | 10 (≈ 15.9 µM) | 10 (≈ 15.9 µM) | inactive | inactive | inactive | Activity [14]: inactive; IC90 (Leishmania donovani; Leishmania donovani): 34 µg/mL (≈ 54.2 µM); IC50 (Plasmodium falciparum [1]): Not Active; Activity (Escherichia coli [16]): inactive; IC50 (Staphylococcus aureus [8]): 11.2 µg/mL (≈ 17.8 µM); MBC (Staphylococcus aureus [8]): 20 µg/mL (≈ 31.9 µM); MIC (Staphylococcus aureus [8]): 20 µg/mL (≈ 31.9 µM); IC50 (Staphylococcus aureus [9]): 5.96 µg/mL (≈ 9.49 µM); MBC (Staphylococcus aureus [9]): 20 µg/mL (≈ 31.9 µM); MIC (Staphylococcus aureus [9]): 10 µg/mL (≈ 15.9 µM); IC50 (Plasmodium falciparum [10]): Not Active; IC50 (Pichia kudriavzevii): 7.08 µg/mL (≈ 11.3 µM); MFC (Pichia kudriavzevii): 10 µg/mL (≈ 15.9 µM); MIC (Pichia kudriavzevii): 10 µg/mL (≈ 15.9 µM); IC50 (Nakaseomyces glabratus): 12.4 µg/mL (≈ 19.8 µM); MFC (Nakaseomyces glabratus): 20 µg/mL (≈ 31.9 µM); MIC (Nakaseomyces glabratus): 20 µg/mL (≈ 31.9 µM)
